# In ChEMBL document CHEMBL1137724, “2-Azetidinone derivatives: design, synthesis and evaluation of cholesterol absorption inhibitors” (2009):
# Tests used:
# [1] = test system: Hamster; assay: Hypocholesterolemic effect in high cholesterol-fed hamster assessed as increase in HDL-cholesterol at 50 mg/kg, po for 7 days; assay type: functional, Cricetinae
# Outline: (§1)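 Blood was collected at sacrifice on the last dosing day for lipid analysis. Plasma total cholesterol and HDL-C were measured by a commercial kit using a modified cholesterol oxidase method.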
# [2] = test system: Hamster; assay: Hypocholesterolemic effect in high cholesterol-fed hamster assessed as reduction in plasma total cholesterol at 50 mg/kg, po for 7 days; assay type: functional, Cricetinae; set-up: scale not given: the % may be the effect or the level left; outline: as §1
SMILES,Activity [1],Activity [2],Activity ([1]; 50 mg/kg),Activity ([2]; 50 mg/kg)
COc1ccc(N2C(=O)[C@H](CCC(O)(c3ccc(F)cc3)c3ccc(F)cc3)[C@H]2c2cc3c(cc2Br)OCO3)cc1,31.8%,19.8%,–,–
COc1ccc([C@@H]2[C@@H](CCC(=O)Nc3ccc(C)cc3)C(=O)N2c2ccc(OC)cc2)cc1,–,–,21.7%,28.1%
COc1ccc([C@@H]2[C@@H](CCC(O)(c3ccccc3)c3ccccc3)C(=O)N2c2ccccc2C)cc1,14.5%,34.8%,–,–
Cc1ccccc1N1C(=O)[C@H](CCC(O)(c2ccc(F)cc2)c2ccc(F)cc2)[C@H]1c1ccc2c(c1)OCO2,24.8%,10.4%,–,–
COc1ccc([C@@H]2[C@@H](CCC(=O)Nc3ccc(C)cc3)C(=O)N2c2ccccc2)cc1,–,–,22.1%,–
COc1ccc([C@@H]2[C@@H](CCC(=O)Nc3ccc(Cl)cc3)C(=O)N2c2ccc(C)cc2)cc1,13.7%,31.6%,–,–
COc1ccc([C@@H]2[C@@H](CCC(=O)Nc3ccc(C)cc3)C(=O)N2c2ccc(OC)cc2)cc1 (relative stereo),–,–,12.4%,20.9%
COc1ccc([C@H]2[C@H](CCC(=O)Nc3ccc(Cl)cc3)C(=O)N2c2ccc(C)cc2)cc1 (relative stereo),17.8%,26.3%,–,–
COc1ccc([C@@H]2[C@@H](CCC(O)(c3ccccc3)c3ccccc3)C(=O)N2c2ccc(F)cc2)cc1 (relative stereo),35%,16.3%,–,–
COc1ccc([C@@H]2[C@@H](CCC(=O)Nc3ccc(Cl)cc3)C(=O)N2c2ccc(OC)cc2)cc1 (relative stereo),20.1%,16.3%,–,–
COc1ccc([C@@H]2[C@@H](CCC(O)(c3ccc(F)cc3)c3ccc(F)cc3)C(=O)N2c2ccc(Br)cc2)cc1 (relative stereo),32.9%,11.2%,–,–
COc1ccc([C@@H]2[C@@H](CCC(=O)Nc3ccc(C)cc3)C(=O)N2c2ccccc2)cc1 (relative stereo),–,–,13.9%,–
COc1ccc([C@@H]2[C@@H](CCC(=O)Nc3ccc(C)cc3)C(=O)N2c2ccc(C)cc2)cc1 (relative stereo),23.9%,18.7%,–,–
O=C1[C@H](CCC(O)(c2ccccc2)c2ccccc2)[C@@H](c2ccc3c(c2)OCO3)N1c1ccc(Cl)cc1 (relative stereo),11.4%,28.7%,–,–
O=C1[C@H](CC[C@H](O)c2ccc(F)cc2)[C@@H](c2ccc(O)cc2)N1c1ccc(F)cc1 [EZETIMIBE],37.3%,48.7%,–,–
